Data reported in ChEMBL document CHEMBL4052589, “Discovery of Imidazo[1,2-a]pyridine Ethers and Squaramides as Selective and Potent Inhibitors of Mycobacterial Adenosine Triphosphate (ATP) Synthesis” (J Med Chem, 2017).
In brackets after ≈: the same amount, converted by molar mass. Activity calls are given as the source filed them. The rule behind the calls is not given here.

Experiments:
[1] = Inhibition of ATP synthase in Mycobacterium smegmatis inverted membrane vesicles using NADH as substrate incubated for 60 mins by luciferin-luciferase reaction based bioluminescence assay; design: species or system Mycolicibacterium smegmatis
Outline: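 ATP made by oxidative phosphorylation in M. smegmatis inverted membrane vesicles (IMVs), driven by NADH with ADP and Pi as ATP synthase substrates. ATP was read by luminescence. IC50 was taken from dose-response testing.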

[2] = test system: Mycobacterium tuberculosis; test: Antimycobacterial activity against Mycobacterium tuberculosis H37Rv by turbidometric method; type: functional
Outline: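 MIC taken as the minimum concentration inhibiting M. tuberculosis growth by 80%.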

[3] = test system: Mycolicibacterium smegmatis; test: Inhibition of cytochrome c oxidase in Mycobacterium smegmatis inverted membrane vesicles lacking cytochrome-bd complex assessed as reduction of oxygen consumption treated between 250 to 450 secs post NADH addition
[4] = test system: Mycolicibacterium smegmatis; test: Inhibition of oxygen consumption in Mycobacterium smegmatis inverted membrane vesicles lacking cytochrome bc1 complex treated between 250 to 450 secs post NADH addition; type: functional
[5] = Selectivity index, ratio of IC50 for human THP1 cells to MIC for Mycobacterium tuberculosis H37Rv; type: toxicity; settings: read-out: Selectivity Index
Outline: (§1)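 Cytotoxicity index is MMIC divided by M. tuberculosis MIC. MMIC is the minimum concentration inhibiting A549 or THP1 proliferation by 50%. MIC is the concentration giving 80% growth inhibition.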

[6] = Selectivity index, ratio of IC50 for human A549 cells to MIC for Mycobacterium tuberculosis H37Rv; type: toxicity; settings: read-out: Selectivity Index; outline: as §1
[7] = Lipophilicity, log D of compound; type: physicochemical; settings: octanol/water
[8] = test system: Mycolicibacterium smegmatis; test: Selectivity ratio of IC50 for NDH2 in Mycobacterium smegmatis inverted membrane vesicles using NADH as substrate to IC50 for SDH in Mycobacterium smegmatis inverted membrane vesicles using succinate as substrate
[9] = test system: Mycolicibacterium smegmatis; test: Selectivity ratio of IC50 for NADH dependent ATP synthesis in Mycobacterium smegmatis inverted membrane vesicles lacking cytochrome-bc1 complex to IC50 for cytochrome c oxidase in Mycobacterium smegmatis inverted membrane vesicles assessed as decrease in NADH dependent ATP synthesis
[10] = test system: Mycobacterium tuberculosis; test: Bactericidal activity against Mycobacterium tuberculosis H37Rv; type: functional
[11] = test system: Mycobacterium tuberculosis; test: Antimycobacterial activity against Mycobacterium tuberculosis H37Rv infected in BALB/c mouse assessed as bacterial growth inhibition at 100 to 200 mg/kg, po qd administered […] for 2 weeks; type: functional, organism-based
Plasma [12] = test: Ratio of free plasma concentration in BALB/c mouse infected with Mycobacterium tuberculosis H37Rv in absence of pan CYP inhibitor ABT to presence of pan CYP inhibitor ABT; type: ADME
Mus musculus = test: Time required for free plasma concentration to maintain above in vitro MIC for Mycobacterium tuberculosis H37Rv in BALB/c mouse infected with Mycobacterium tuberculosis H37Rv at 100 mg/kg, po in presence of pan CYP inhibitor ABT
Plasma [13] = test: Drug uptake in BALB/c mouse plasma at 100 mg/kg, po in presence of pan CYP inhibitor ABT by LC-MS/MS method; type: ADME, organism-based; settings: in vivo

SMILES | IC50 [1] [nM] | MIC80 [2] [µM] | also measured
Cc1ccc2nc(-c3ccc(F)cc3)c(OCCCOc3ccc(C)nc3)n2c1 | < 20 | < 0.8 | –
COc1ncc(NCCCOc2c(-c3ccc(F)cc3)nc3ccc(C)cn23)cc1C | 80 | < 0.8 | –
Cc1ccc2nc(-c3ccc(F)cc3)c(OCCCOc3ccc(C)nc3C)n2c1 | 90 | 6.3 (≈ 2.55 µg/mL) | –
Cc1ccc2nc(-c3ccc(F)cc3)c(OCCCNc3cnc(C)c(Br)c3)n2c1 | 210 | 0.8 (≈ 0.375 µg/mL) | –
Cc1ccc2nc(-c3ccccc3)c(OCCOc3ccc(F)cc3)n2c1 | 50 | < 1 | inhibition [3]: Active; inhibition [4]: inactive
Cc1ccc2nc(-c3ccc(F)cc3)c(OCCOc3ccc(F)cc3)n2c1 | 20 | 3.1 (≈ 1.18 µg/mL) | inhibition [3]: Active; inhibition [4]: inactive
Cc1ccc2nc(-c3ccc(F)cc3)c(OCCCN3CCN(c4ccccc4)CC3)n2c1 | 50 | < 0.8 | –
Cc1ccc2nc(-c3ccc(F)cc3)c(OCCNC(=O)c3ccc(C)nc3)n2c1 | 7200 | > 200 | –
c1ccc(OCCCOc2c(-c3ccccc3)nc3ccccn23)cc1 | 130 | 1.6 (≈ 0.551 µg/mL) | –
Cc1ccc2nc(-c3ccc(F)cc3)c(OCCNS(=O)(=O)c3ccc(F)c(Cl)c3)n2c1 | 400 | 3.1 (≈ 1.48 µg/mL) | –
Cc1ccc2nc(-c3ccccc3)c(OCCCOc3ccccc3)n2c1 | 30 | < 0.5 | inhibition [3]: Active; inhibition [4]: inactive
Cc1cnc(CNc2c(-c3ccc(C(F)(F)F)cc3)c(=O)c2=O)cn1 | 8400 | 50 (≈ 17.4 µg/mL) | –
Clc1ccc2nc(-c3ccccc3)c(OCCN3CCOCC3)n2c1 | 36100 | > 200 | Selectivity ratio [5]: 0.5; Selectivity ratio [6]: 0.5; logD [7]: 3.3
COc1nc2ccc(Br)cc2cc1[C@@H](c1ccccc1)[C@@](O)(CCN(C)C)c1cccc2ccccc12 | – | – | Ratio IC50 [8]: 1.5; Ratio IC50 [9]: 2; inhibition [3]: inactive; inhibition [4]: inactive
Clc1ccc2nc(-c3ccccc3)c(OCCCOc3ccccc3)n2c1 | < 20 | < 0.5 | MBC [10]: > 100 µM
Cc1ccc2nc(-c3ccc(F)cc3)c(OCCNCc3ccc(C)c(F)c3)n2c1 | 70 | 0.6 (≈ 0.244 µg/mL) | –
N#Cc1ccc2nc(-c3ccccc3)c(OCCCOc3ccccc3)n2c1 | > 100000 | > 250 | –
O=c1c(NCc2ccc(-c3ccccc3)cn2)c(-c2ccc(N3CCOCC3)cc2)c1=O | 9500 | > 100 | –

SMILES | IC50 [1] [nM] | MIC80 [2] [µM] | also measured
Cc1ccc2nc(-c3ccc(F)cc3)c(OCCCOc3cncnc3)n2c1 | 5600 | 6.9 (≈ 2.61 µg/mL) | inhibition [3]: Active; inhibition [4]: inactive
CC(Nc1c(-c2ccc(N3CCOCC3)cc2)c(=O)c1=O)c1ccccn1 (configuration not stated) | > 25000 | > 100 | –
N#Cc1ccc(-c2c(NCc3ccccn3)c(=O)c2=O)cc1 | 66600 | 100 (≈ 28.9 µg/mL) | –
O=c1c(NCc2ccccc2)c(-c2ccc(N3CCOCC3)cc2)c1=O | > 100000 | > 100 | –
O=c1c(NCc2ccccn2)c(-c2ccc(N3CCOCC3)cc2)c1=O | 30 | 0.5 to 0.8 (≈ 0.175 to 0.28 µg/mL) | growth inhibition (GI) [11]: Active; Ratio (Plasma [12]): 300; Time (Mus musculus): 15 h
Cc1ccc2nc(-c3ccccc3)c(OCCCN3CCN(C)CC3)n2c1 | 6400 | > 200 | –
Cc1ccc2nc(-c3ccc(F)cc3)c(OCCCOc3cccnc3)n2c1 | 160 | < 0.9 | –
Fc1ccc(OCCOc2c(-c3ccccc3)nc3ccccn23)cc1 | 80 | < 0.8 | –
Cc1ccc2nc(-c3ccc(F)cc3)c(OCCCNc3ccc(F)c(C)n3)n2c1 | 60 | < 0.5 | MBC [10]: > 100 µM
Cc1ccc2nc(-c3ccc(F)cc3)c(OCCCNS(=O)(=O)c3ccc(F)cc3)n2c1 | 700 | 1.6 (≈ 0.732 µg/mL) | –
Cc1ccc2nc(-c3ccc(F)cc3)c(OCCCOc3cncc(F)c3)n2c1 | 60 | < 0.6 | –
COCCCOc1c(-c2ccccc2)nc2ccccn12 | 18900 | > 15 | –
O=c1c(NCc2ccccn2)c(-c2ccc(C(F)(F)F)cc2)c1=O | 300 | 6.2 (≈ 2.06 µg/mL) | –
Fc1ccc(OCCOc2c(-c3ccccc3)nc3ccc(Cl)cn23)cc1 | 40 | < 1 | inhibition [3]: Active; inhibition [4]: inactive
NNC(=O)c1ccncc1 [ISONIAZID] | – | 0.02 (≈ 0.00274 µg/mL) | –
O=c1c(NCc2cnccn2)c(-c2ccc(N3CCOCC3)cc2)c1=O | 770 | 3.12 to 12.5 (≈ 1.09 to 4.38 µg/mL) | –
Cc1ccc2nc(-c3ccc(F)cc3)c(OCCCNc3ccc(F)c(C)c3)n2c1 | 5 | 0.03 (≈ 0.0122 µg/mL) | Drug uptake (Plasma [13]): Active; MBC [10]: > 100 µM
CO[C@H]1/C=C/O[C@@]2(C)Oc3c(C)c(O)c4c(O)c(c(/C=N/N5CCN(C)CC5)c(O)c4c3C2=O)NC(=O)/C(C)=C\C=C\[C@H](C)[C@H](O)[C@@H](C)[C@@H](O)[C@@H](C)[C@H](OC(C)=O)[C@@H]1C [RIFAMPIN] | – | 0.004 (≈ 0.00329 µg/mL) | –
